Columns and labels:
[1] = target: T1, 3-phosphoinositide-dependent protein kinase 1 (Homo sapiens, UniProt O15530); experiment: Inhibition of PDK1
T1 sequence (O15530 whole entry): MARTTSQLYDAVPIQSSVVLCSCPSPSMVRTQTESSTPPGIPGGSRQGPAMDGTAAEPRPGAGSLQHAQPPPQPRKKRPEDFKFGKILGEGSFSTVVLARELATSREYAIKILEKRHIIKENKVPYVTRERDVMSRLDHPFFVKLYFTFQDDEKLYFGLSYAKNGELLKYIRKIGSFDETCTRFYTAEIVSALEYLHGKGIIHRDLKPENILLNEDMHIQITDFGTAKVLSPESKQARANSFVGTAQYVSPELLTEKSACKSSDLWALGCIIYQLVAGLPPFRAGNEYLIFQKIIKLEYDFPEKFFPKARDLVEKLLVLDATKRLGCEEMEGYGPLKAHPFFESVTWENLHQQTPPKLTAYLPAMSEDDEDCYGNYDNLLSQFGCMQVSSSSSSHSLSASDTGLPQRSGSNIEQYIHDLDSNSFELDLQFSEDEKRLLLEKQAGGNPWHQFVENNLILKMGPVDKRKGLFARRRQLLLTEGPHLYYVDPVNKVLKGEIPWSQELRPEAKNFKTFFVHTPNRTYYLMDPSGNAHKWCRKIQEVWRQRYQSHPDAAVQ
Outline: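 Biochemical PDK1 enzymatic activity assay at 10 µM ATP; IC50 determined.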

[2] = Antiproliferative activity against human U87MG cells; assay type: functional, cell-based, U-87MG ATCC; conditions: U-87 MG
Outline: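 Antiproliferation run in vitro on U87MG cells; potency expressed as EC50.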

[3] = target: Phosphatidylinositol 4,5-bisphosphate 3-kinase catalytic subunit alpha isoform (Homo sapiens, UniProt P42336); experiment: Inhibition of PI3K p110alpha
Chain of Phosphatidylinositol 4,5-bisphosphate 3-kinase catalytic subunit alpha isoform (P42336 whole entry, canonical isoform): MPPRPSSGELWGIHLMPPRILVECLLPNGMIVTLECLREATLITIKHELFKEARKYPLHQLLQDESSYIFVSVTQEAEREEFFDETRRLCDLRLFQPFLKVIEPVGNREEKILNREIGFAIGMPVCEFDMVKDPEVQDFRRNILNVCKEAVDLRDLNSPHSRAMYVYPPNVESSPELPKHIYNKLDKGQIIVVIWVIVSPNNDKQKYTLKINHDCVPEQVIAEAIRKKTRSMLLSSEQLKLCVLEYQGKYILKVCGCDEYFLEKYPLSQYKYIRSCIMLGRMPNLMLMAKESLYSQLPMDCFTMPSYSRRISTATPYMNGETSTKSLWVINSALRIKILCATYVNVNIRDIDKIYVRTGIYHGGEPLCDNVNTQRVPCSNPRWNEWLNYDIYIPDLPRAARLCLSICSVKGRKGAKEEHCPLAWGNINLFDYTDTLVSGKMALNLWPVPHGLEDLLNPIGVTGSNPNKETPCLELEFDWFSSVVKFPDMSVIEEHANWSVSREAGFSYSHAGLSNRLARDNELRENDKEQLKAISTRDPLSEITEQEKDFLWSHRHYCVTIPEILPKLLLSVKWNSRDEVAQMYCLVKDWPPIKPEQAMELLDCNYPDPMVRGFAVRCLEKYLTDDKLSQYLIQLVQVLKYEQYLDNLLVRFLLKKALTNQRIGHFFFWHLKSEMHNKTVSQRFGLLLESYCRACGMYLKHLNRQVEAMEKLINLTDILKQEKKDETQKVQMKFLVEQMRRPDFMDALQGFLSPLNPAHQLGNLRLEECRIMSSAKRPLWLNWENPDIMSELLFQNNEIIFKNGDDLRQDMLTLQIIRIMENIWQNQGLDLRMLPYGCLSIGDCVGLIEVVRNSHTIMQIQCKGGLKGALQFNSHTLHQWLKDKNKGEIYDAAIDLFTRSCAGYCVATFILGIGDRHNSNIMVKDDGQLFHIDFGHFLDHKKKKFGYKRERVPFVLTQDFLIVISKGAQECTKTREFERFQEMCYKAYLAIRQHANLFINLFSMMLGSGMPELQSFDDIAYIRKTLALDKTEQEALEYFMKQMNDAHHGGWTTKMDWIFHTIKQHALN

[4] = target: Phosphatidylinositol 4,5-bisphosphate 3-kinase catalytic subunit beta isoform (Homo sapiens, UniProt P42338); experiment: Inhibition of PI3K p110beta
Chain of Phosphatidylinositol 4,5-bisphosphate 3-kinase catalytic subunit beta isoform (P42338 whole entry, canonical isoform): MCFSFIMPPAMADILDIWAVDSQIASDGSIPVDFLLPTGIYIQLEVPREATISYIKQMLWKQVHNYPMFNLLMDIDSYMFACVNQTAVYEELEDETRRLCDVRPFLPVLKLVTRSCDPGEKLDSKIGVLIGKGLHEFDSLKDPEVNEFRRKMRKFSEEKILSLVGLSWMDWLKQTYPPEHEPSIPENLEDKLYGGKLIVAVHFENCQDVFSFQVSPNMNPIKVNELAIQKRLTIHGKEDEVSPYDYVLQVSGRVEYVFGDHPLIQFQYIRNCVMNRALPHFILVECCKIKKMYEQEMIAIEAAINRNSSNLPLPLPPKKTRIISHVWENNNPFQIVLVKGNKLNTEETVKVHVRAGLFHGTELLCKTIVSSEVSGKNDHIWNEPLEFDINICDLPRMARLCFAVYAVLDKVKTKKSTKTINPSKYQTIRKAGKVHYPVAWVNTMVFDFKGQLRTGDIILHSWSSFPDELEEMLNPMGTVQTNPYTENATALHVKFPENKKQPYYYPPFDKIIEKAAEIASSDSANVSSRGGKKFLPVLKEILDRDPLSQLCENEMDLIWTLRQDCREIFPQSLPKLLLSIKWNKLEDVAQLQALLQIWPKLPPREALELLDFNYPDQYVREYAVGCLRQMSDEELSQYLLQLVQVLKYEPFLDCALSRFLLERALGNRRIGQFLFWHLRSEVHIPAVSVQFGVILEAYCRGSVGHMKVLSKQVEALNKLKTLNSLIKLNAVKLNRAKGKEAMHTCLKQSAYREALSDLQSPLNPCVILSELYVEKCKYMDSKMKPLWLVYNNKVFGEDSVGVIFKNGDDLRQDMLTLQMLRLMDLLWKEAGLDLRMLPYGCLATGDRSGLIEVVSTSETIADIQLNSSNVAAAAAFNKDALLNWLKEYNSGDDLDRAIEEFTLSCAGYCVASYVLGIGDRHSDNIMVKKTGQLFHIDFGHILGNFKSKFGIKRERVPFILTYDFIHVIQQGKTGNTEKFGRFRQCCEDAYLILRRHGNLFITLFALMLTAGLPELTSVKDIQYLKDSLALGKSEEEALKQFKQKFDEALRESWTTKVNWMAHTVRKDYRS

[5] = target: T2, Phosphatidylinositol 4,5-bisphosphate 3-kinase catalytic subunit delta isoform (Homo sapiens, UniProt O00329); experiment: Inhibition of PI3K p110delta
T2 sequence (O00329 whole entry): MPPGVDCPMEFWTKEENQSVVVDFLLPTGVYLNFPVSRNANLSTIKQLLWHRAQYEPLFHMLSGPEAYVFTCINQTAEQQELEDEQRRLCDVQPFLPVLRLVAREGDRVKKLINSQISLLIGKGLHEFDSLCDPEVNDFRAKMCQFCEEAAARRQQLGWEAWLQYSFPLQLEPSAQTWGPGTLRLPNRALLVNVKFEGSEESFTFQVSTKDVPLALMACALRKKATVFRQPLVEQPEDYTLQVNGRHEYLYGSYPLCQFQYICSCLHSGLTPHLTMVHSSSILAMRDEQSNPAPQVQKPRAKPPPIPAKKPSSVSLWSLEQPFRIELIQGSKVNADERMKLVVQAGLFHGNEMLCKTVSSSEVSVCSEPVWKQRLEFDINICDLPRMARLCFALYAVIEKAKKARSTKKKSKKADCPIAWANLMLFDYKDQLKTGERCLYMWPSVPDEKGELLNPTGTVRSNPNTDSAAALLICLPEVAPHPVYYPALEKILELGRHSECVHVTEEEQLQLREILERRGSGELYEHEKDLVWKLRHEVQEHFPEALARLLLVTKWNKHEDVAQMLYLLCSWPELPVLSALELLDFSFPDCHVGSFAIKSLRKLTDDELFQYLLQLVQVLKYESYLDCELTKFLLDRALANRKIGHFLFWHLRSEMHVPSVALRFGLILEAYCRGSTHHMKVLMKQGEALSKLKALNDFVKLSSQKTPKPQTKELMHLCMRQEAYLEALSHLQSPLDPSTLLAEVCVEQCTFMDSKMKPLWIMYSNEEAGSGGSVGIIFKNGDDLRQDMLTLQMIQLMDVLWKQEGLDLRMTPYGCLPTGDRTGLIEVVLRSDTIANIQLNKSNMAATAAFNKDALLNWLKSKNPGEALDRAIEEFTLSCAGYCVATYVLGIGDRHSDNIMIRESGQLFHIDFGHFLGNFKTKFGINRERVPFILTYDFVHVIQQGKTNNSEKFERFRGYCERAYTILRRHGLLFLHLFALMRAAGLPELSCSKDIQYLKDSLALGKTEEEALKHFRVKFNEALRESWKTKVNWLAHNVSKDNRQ

[6] = target: Phosphatidylinositol 4,5-bisphosphate 3-kinase catalytic subunit gamma isoform (Homo sapiens, UniProt P48736); experiment: Inhibition of PI3K p110gamma
Chain of Phosphatidylinositol 4,5-bisphosphate 3-kinase catalytic subunit gamma isoform (P48736 whole entry, canonical isoform): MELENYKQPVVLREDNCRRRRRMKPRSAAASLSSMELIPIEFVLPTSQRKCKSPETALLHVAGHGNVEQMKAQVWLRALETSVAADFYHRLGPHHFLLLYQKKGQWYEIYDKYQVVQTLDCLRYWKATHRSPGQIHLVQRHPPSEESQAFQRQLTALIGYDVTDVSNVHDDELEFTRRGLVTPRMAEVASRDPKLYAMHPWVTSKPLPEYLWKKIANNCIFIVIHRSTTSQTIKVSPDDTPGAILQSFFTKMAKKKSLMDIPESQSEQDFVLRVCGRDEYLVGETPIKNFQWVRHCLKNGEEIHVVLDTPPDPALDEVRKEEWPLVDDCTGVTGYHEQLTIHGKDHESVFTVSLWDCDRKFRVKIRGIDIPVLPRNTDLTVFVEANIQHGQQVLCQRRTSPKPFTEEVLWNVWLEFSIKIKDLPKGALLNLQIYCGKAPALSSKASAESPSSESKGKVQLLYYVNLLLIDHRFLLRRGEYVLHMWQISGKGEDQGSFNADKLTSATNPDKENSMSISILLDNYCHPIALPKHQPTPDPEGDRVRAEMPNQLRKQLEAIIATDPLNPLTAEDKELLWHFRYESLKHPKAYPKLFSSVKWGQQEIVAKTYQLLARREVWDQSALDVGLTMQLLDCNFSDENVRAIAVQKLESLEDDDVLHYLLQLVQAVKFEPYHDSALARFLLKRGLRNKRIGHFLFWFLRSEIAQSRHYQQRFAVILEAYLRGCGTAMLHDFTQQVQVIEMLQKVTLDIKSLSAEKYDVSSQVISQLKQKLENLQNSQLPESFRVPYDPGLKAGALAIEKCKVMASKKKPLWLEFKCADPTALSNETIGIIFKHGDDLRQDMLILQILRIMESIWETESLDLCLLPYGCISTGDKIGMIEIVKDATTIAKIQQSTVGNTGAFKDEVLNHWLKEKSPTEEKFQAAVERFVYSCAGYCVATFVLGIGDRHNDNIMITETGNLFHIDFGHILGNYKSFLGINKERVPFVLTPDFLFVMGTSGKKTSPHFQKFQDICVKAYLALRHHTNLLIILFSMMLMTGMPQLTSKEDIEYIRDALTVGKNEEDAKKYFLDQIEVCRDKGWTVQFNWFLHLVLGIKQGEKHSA

[7] = Antitumor activity in athymic mouse bearing human PC3M tumor assessed as reduction of tumor growth at 75 mg/kg, po bid after 15 days; assay type: functional, PC-3M; parameters: scale not given: the % may be the effect or the level left
Outline: (§1)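 PC3M tumour-bearing mice, compound formulated in NMP/PEG300, given orally twice per day at 50 or 75 mg/kg. Tumour volume read on day 15. T/C = mean difference of treated group ÷ mean difference of vehicle-treated control group × 100.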

[8] = Antitumor activity in athymic mouse bearing human PC3M tumor assessed as reduction of tumor growth at 50 mg/kg, po bid after 15 days; assay type: functional, PC-3M; parameters: scale not given: the % may be the effect or the level left; outline: as §1
[9] = Antitumor activity in mouse bearing human PC3M tumor assessed as reduction of tumor growth at 50 mg/kg, po bid after 27 days; assay type: functional, PC-3M; parameters: scale not given: the % may be the effect or the level left
Outline: (§2)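 PC3M tumour-bearing mice, oral dosing twice per day at 50 or 60 mg/kg in NMP/PEG300 vehicle. T/C taken on day 27 as mean difference of treated group over mean difference of vehicle control, ×100. Significance by one-way ANOVA followed by post hoc Dunnett's test versus control.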

[10] = Antitumor activity in mouse bearing human PC3M tumor assessed as reduction of tumor growth at 60 mg/kg, po bid after 27 days; assay type: functional, PC-3M; parameters: scale not given: the % may be the effect or the level left; outline: as §2
[11] = Inhibition of PKA at 10 uM
[12] = target: RAC-alpha serine/threonine-protein kinase (Homo sapiens) (UniProt P31749); experiment: Inhibition of PKB at 10 uM
Chain of RAC-alpha serine/threonine-protein kinase (Homo sapiens) (P31749 whole entry): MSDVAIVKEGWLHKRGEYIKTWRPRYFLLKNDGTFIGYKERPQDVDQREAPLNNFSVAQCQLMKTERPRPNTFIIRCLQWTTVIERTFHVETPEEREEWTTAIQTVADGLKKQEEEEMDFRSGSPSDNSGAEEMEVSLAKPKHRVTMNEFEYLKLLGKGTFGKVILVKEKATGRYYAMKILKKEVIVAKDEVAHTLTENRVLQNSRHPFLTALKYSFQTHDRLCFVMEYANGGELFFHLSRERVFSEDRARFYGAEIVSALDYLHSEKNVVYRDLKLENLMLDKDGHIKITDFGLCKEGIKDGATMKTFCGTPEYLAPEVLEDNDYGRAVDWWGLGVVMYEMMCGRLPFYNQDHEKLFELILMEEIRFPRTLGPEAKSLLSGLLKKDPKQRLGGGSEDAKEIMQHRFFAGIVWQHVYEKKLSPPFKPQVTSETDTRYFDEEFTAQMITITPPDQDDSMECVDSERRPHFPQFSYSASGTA

IC50 [1]	IC50 [3]	IC50 [4]	IC50 [5]	IC50 [6]	inhibition [11]	inhibition [12]	SMILES	EC50 [2]	Activity [7]	Activity [8]	Activity [9]	Activity [10]
327 nM	–	–	–	–	–	–	CCc1nc2cnc3ccc(C#Cc4cccnc4)cc3c2n1-c1ccc(CC#N)cc1	400 nM	–	–	–	–
110 nM	–	–	–	–	–	–	Cc1nc2cnc3ccc(C#Cc4cccnc4)cc3c2n1-c1ccc(CC#N)cc1	275 nM	–	–	–	–
245 nM	56 nM	446 nM	35 nM	117 nM	–	–	Cc1nc2cnc3ccc(C#Cc4cccnc4)cc3c2n1-c1ccc(C(C)C#N)cc1 (stereo not given)	143 nM	50%	85%	–	–
> 25000 nM	72 nM	2340 nM	201 nM	382 nM	–	–	Cn1c(=O)n(-c2ccc(C(C)(C)C#N)cc2)c2c3cc(C#Cc4cccnc4)ccc3ncc21	13 nM	–	–	31%	9%
150 nM	–	–	–	–	–	–	CC(C)(C#N)c1ccc(-n2cnc3cnc4ccc(C#Cc5cccnc5)cc4c32)cc1	446 nM	–	–	–	–
34 nM	64 nM	432 nM	98 nM	67 nM	24%	0%	N#CCc1ccc(-n2cnc3cnc4ccc(C#Cc5cccnc5)cc4c32)cc1	416 nM	–	–	–	–

Source: ChEMBL document CHEMBL1142269, “Imidazo[4,5-c]quinolines as inhibitors of the PI3K/PKB-pathway” (Bioorg Med Chem Lett, 2008)
